Measurements from ChEMBL document CHEMBL1926565, “Synthesis, antiproliferative activities and telomerase inhibition evaluation of novel asymmetrical 1,2-disubstituted amidoanthraquinone derivatives” (Eur J Med Chem, 2012).
Activity calls are given as the source filed them. The calls are words filed in the database; no cut-off is given here.

Experiments:
COLO 205 = assay: Cytotoxicity against human COLO205 cells assessed as cellular growth at 10 uM; format: functional
How it was run: (§1)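 Single-dose screen run by the NCI across its 60-human-tumour-cell-line panel; growth recorded for each cell line.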

Malme-3M = assay: Cytotoxicity against human MALME-3M cells assessed as cellular growth at 10 uM; format: functional; how it was run: as §1
786-0 = assay: Cytotoxicity against human 786-0 cells assessed as cellular growth at 10 uM; format: functional; how it was run: as §1
[1] = target: Telomerase reverse transcriptase (Homo sapiens) (UniProt O14746); assay: Residual activity of human TERT in H1299 cells at 10 uM after 24 hrs by SEAP reporter gene assay
SNB-75 = assay: Cytotoxicity against human SNB75 cells assessed as cellular growth at 10 uM; format: functional
U-251 = assay: Cytotoxicity against human U251 cells assessed as cellular growth at 10 uM; format: functional
CAKI-1 = assay: Cytotoxicity against human Caki1 cells assessed as cellular growth at 10 uM; format: functional; how it was run: as §1
[2] = Growth of human H1299 cells at 1 uM after 48 hrs by MTT assay; details: NCI-H1299, 48 h
LOX IMVI = assay: Cytotoxicity against human LOXIMVI cells assessed as cellular growth at 10 uM; format: functional; how it was run: as §1
EKVX = assay: Cytotoxicity against human EKVX cells assessed as cellular growth at 10 uM; format: functional; how it was run: as §1
SR = assay: Cytotoxicity against human SR cells assessed as cellular growth at 10 uM; format: functional
SK-MEL-5 = assay: Cytotoxicity against human SK-MEL-5 cells assessed as cellular growth at 10 uM; format: functional
OVCAR-5 = assay: Cytotoxicity against human OVCAR5 cells assessed as cellular growth at 10 uM; format: functional; how it was run: as §1
OVCAR-3 = assay: Cytotoxicity against human OVCAR3 cells assessed as cellular growth at 10 uM; format: functional; how it was run: as §1
SNB-19 = assay: Cytotoxicity against human SNB19 cells assessed as cellular growth at 10 uM; format: functional
IGROV-1 = assay: Cytotoxicity against human IGROV1 cells assessed as cellular growth at 10 uM; format: functional; how it was run: as §1
UACC-257 = assay: Cytotoxicity against human UACC257 cells assessed as cellular growth at 10 uM; format: functional
[3] = target: Telomerase reverse transcriptase (Homo sapiens) (UniProt O14746); assay: Inhibition of telomerase activity in human H1299 cell free extract at 10 uM by modified TRAP assay
How it was run: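 TRAP assay using total cell lysate from H1299 lung cancer cells as the telomerase source, with protein measured against BSA standards. Compounds tested at 10 µM. Controls were lysate without inhibitor (positive) and RNase A-treated extract without inhibitor (negative).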

KM12 = assay: Cytotoxicity against human KM12 cells assessed as cellular growth at 10 uM; format: functional; how it was run: as §1
NCI-H460 = assay: Cytotoxicity against human NCI-H460 cells assessed as cellular growth at 10 uM; format: functional; how it was run: as §1
M14 = assay: Cytotoxicity against human M14 cells assessed as cellular growth at 10 uM; format: functional; how it was run: as §1
HL-60(TB) = assay: Cytotoxicity against human HL-60(TB) cells assessed as cellular growth at 10 uM; format: functional; how it was run: as §1
SN12C = assay: Cytotoxicity against human SN12C cells assessed as cellular growth at 10 uM; format: functional
[4] = Growth of human H1299 cells at 100 uM 48 hrs by MTT assay; details: NCI-H1299, 48 h
NCI/ADR-RES = assay: Cytotoxicity against human NCI/ADR-RES cells assessed as cellular growth at 10 uM; format: functional; how it was run: as §1
[5] = target: Telomerase reverse transcriptase (Homo sapiens) (UniProt O14746); assay: Residual activity of human TERT in H1299 cells at 100 uM after 24 hrs by SEAP reporter gene assay
NCI-H23 = assay: Cytotoxicity against human NCI-H23 cells assessed as cellular growth at 10 uM; format: functional; how it was run: as §1
A498 = assay: Cytotoxicity against human A498 cells assessed as cellular growth at 10 uM; format: functional; how it was run: as §1
RXF 393 = assay: Cytotoxicity against human RXF393 cells assessed as cellular growth at 10 uM; format: functional; how it was run: as §1
HCT-15 = assay: Cytotoxicity against human HCT15 cells assessed as cellular growth at 10 uM; format: functional; how it was run: as §1
CCRF-CEM = assay: Cytotoxicity against human CCRF-CEM cells assessed as cellular growth at 10 uM; format: functional; how it was run: as §1
NCI-H322M = assay: Cytotoxicity against human NCI-H322M cells assessed as cellular growth at 10 uM; format: functional; how it was run: as §1
SF-268 = assay: Cytotoxicity against human SF268 cells assessed as cellular growth at 10 uM; format: functional; how it was run: as §1
SK-OV-3 = assay: Cytotoxicity against human SKOV3 cells assessed as cellular growth at 10 uM; format: functional
SF-539 = assay: Cytotoxicity against human SF539 cells assessed as cellular growth at 10 uM; format: functional; how it was run: as §1
PC-3 [6] = assay: Cytotoxicity against human PC3 cells after 48 hrs by SRB assay; format: functional, cell-based; details: PC-3, 48 h
How it was run: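 PC-3 cells grown in RPMI1640 with 10% FBS at 37 °C, 5% CO₂. Seeded in medium with 5% FBS; after 24 h, one plate fixed with 10% TCA as T₀. Compound or 0.1% DMSO vehicle added for 48 h, then TCA fixation and 0.4% SRB in 1% acetic acid. Dye solubilized in 10 mM Trizma base, absorbance read at 515 nm. IC50 is the concentration giving 50% reduction of the protein gain in controls.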

HCT-116 = assay: Cytotoxicity against human HCT116 cells assessed as cellular growth at 10 uM; format: functional; how it was run: as §1
HOP-62 = assay: Cytotoxicity against human HOP62 cells assessed as cellular growth at 10 uM; format: functional; how it was run: as §1
PC-3 [7] = assay: Cytotoxicity against human PC3 cells assessed as cellular growth at 10 uM; format: functional; how it was run: as §1
MDA-MB-231 = assay: Cytotoxicity against human MDA-MB-231 cells assessed as cellular growth at 10 uM; format: functional; how it was run: as §1
OVCAR-4 = assay: Cytotoxicity against human OVCAR4 cells assessed as cellular growth at 10 uM; format: functional; how it was run: as §1
HCC 2998 = assay: Cytotoxicity against human HCC2998 cells assessed as cellular growth at 10 uM; format: functional; how it was run: as §1
ACHN = assay: Cytotoxicity against human ACHN cells assessed as cellular growth at 10 uM; format: functional; how it was run: as §1
BT-549 = assay: Cytotoxicity against human BT549 cells assessed as cellular growth at 10 uM; format: functional; how it was run: as §1
NCI-H226 = assay: Cytotoxicity against human NCI-H226 cells assessed as cellular growth at 10 uM; format: functional; how it was run: as §1
MOLT-4 = assay: Cytotoxicity against human MOLT4 cells assessed as cellular growth at 10 uM; format: functional; how it was run: as §1
[8] = target: Telomerase reverse transcriptase (Homo sapiens) (UniProt O14746); assay: Residual activity of human TERT in H1299 cells at 1 uM after 24 hrs by SEAP reporter gene assay
[9] = Cytotoxicity against human Hs 578T cells assessed as cellular growth at 10 uM; format: functional; how it was run: as §1

Chain of Telomerase reverse transcriptase (Homo sapiens) (O14746 whole entry): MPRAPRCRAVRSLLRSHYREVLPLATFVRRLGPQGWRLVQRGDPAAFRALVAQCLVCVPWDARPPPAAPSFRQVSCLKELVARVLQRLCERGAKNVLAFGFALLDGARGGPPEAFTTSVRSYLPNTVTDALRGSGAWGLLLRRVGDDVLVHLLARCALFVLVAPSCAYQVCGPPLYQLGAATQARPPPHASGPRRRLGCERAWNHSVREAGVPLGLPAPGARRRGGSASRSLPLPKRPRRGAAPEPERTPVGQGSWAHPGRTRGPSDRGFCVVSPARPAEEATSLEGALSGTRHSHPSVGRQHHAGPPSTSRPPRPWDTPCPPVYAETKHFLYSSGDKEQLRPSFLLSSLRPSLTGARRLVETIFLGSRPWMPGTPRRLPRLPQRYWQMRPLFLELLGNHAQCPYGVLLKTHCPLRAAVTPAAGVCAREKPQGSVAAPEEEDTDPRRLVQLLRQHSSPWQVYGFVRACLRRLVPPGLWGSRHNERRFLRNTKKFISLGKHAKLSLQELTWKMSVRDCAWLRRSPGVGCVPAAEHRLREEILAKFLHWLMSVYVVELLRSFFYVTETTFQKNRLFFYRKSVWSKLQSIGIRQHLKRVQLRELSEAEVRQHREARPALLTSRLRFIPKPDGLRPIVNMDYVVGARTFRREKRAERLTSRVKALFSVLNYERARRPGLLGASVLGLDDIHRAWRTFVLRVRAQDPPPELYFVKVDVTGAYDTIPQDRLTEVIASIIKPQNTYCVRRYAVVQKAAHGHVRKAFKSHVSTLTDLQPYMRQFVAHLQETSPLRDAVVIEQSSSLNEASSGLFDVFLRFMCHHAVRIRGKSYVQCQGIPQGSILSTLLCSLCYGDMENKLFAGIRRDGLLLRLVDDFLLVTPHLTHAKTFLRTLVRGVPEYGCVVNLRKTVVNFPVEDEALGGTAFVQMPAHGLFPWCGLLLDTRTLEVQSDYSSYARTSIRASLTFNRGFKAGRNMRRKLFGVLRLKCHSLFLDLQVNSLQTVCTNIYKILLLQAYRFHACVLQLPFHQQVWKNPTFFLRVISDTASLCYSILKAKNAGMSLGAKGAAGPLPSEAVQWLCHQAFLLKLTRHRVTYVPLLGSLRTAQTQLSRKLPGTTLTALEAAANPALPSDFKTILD

## Cc1ccc(C(=O)Nc2c(NC(=O)CN3CCN(C)CC3)ccc3c2C(=O)c2ccccc2C3=O)cc1
COLO 205
  Activity: 2.29%
Malme-3M
  Activity: 10.84%
786-0
  Activity: 11.9%
[1]
  residual activity: 29%
SNB-75
  Activity: 82.17%
U-251
  Activity: 22.38%
CAKI-1
  Activity: 69.76%
[2]
  growth, % of control at 1 µM: 77%
LOX IMVI
  Activity: 1.24%
EKVX
  Activity: 78.07%
SR
  Activity: -43.7%
SK-MEL-5
  Activity: 41.3%
OVCAR-5
  Activity: 106.66%
OVCAR-3
  Activity: -6.15%
SNB-19
  Activity: 68.75%
IGROV-1
  Activity: 112.2%
UACC-257
  Activity: -50.95%
[3]
  inhibition: inactive
KM12
  Activity: 44.05%
NCI-H460
  Activity: 37.47%
M14
  Activity: -60.04%
HL-60(TB)
  Activity: -8.54%
SN12C
  Activity: 63.31%
[4]
  growth, % of control at 100 µM: 3%
NCI/ADR-RES
  Activity: 66.74%
[5]
  residual activity: 8%
NCI-H23
  Activity: 89.52%
A498
  Activity: 67.36%
RXF 393
  Activity: 68.84%
HCT-15
  Activity: 27.47%
CCRF-CEM
  Activity: 61.06%
NCI-H322M
  Activity: 72.6%
SF-268
  Activity: 59.11%
SK-OV-3
  Activity: 108.91%
SF-539
  Activity: 62.68%
PC-3 [6]
  IC50: 3.46 µM
HCT-116
  Activity: 8.37%
HOP-62
  Activity: 75.21%
PC-3 [7]
  Activity: 84.75%
MDA-MB-231
  Activity: 37%
OVCAR-4
  Activity: 57.11%
HCC 2998
  Activity: 28.97%
ACHN
  Activity: 49.87%
BT-549
  Activity: 91.88%
NCI-H226
  Activity: 93.87%
MOLT-4
  Activity: 26.04%
[8]
  residual activity: 78%
[9]
  Activity: 87.29%
